Data reported in article PMC3204787 (Biochemistry, 2011).
pIC50, pKi: −log10 of the molar value.

What was measured:
HIV-1 RT Q91A [1] = test: Steady-state kinetics of polymerization, Q91A mutant; assay type: biochemical, human immunodeficiency virus type 1; details: Q91A vs wild type; poly-rA.dT18 template, dTTP
HIV-1 RT Q91A [2] = target: T1, HIV-1 RT Q91A (Human immunodeficiency virus type 1 group M subtype B, UniProt P03366, Q690A); test: as above; assay type: biochemical; details: Q91A, 25°C
HIV-1 RT Q91N+M184V [3] = target: T2, HIV-1 RT Q91N+M184V (Human immunodeficiency virus type 1 group M subtype B, UniProt P03366, M783V/Q690N); test: Steady-state kinetics of polymerization, Q91N+M184V mutant; assay type: biochemical; details: 25°C
How it was run: (§1)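 Run at 25 °C with 40 nM mutant RT and 100 nM poly rA.dT18 or poly rC.dG18, each prepared by annealing equimolar template and primer at 20 μM. Buffer was 50 mM Tris-HCl pH 7.5, 2 mM MgCl2, 1 mM DTT and 100 μg/mL BSA. Complementary dTTP or dGTP was varied, with [3H]dTTP specific activity set using unlabeled dTTP. Reactions were started with MgCl2 and stopped with ice-cold 5% TCA at set times, then filtered and scintillation-counted. Km and Vmax came from Eadie-Hofstee plots of initial velocities; kcat = Vmax/[E].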

HIV-1 RT Q91N [4] = target: T3, HIV-1 RT Q91N (Human immunodeficiency virus type 1 group M subtype B, UniProt P03366, Q690N); test: Steady-state kinetics of polymerization, Q91N mutant; assay type: biochemical
How it was run: as §1

HIV-1 RT M184V [5] = target: T4, HIV-1 RT M184V (Human immunodeficiency virus type 1 group M subtype B, UniProt P03366, M783V); test: Steady-state kinetics of polymerization, M184V mutant; assay type: biochemical; details: 25°C
HIV-1 RT Q91A+M184V [6] = target: T5, HIV-1 RT Q91A+M184V (Human immunodeficiency virus type 1 group M subtype B, UniProt P03366, M783V/Q690A); test: Steady-state kinetics of polymerization, Q91A+M184V mutant; assay type: biochemical; details: Q91A+M184V, 25°C
HIV-1 RT Q91A+M184V [7] = test: as above; assay type: biochemical, human immunodeficiency virus type 1; details: Q91A/M184V vs wild type; poly-rA.dT18 template, dTTP
wild type HIV-1 RT [8] = target: T6, wild type HIV-1 RT (Human immunodeficiency virus type 1 group M subtype B, UniProt P03366); test: Steady-state kinetics of polymerization, wild-type enzyme; assay type: biochemical; details: WT, 25°C
HIV-1 RT Q91A [9] = target: T1, HIV-1 RT Q91A; test: Inhibition of reverse transcription by ddNTP inhibitors, Q91A mutant; assay type: biochemical; details: for pKi: 37 °C 3 min; for pIC50: IC50=Ki(1+[S]/Km)
HIV-1 RT M184V [10] = target: T4, HIV-1 RT M184V; test: Inhibition of reverse transcription by ddNTP inhibitors, M184V mutant; assay type: biochemical; details: for pKi: 37 °C 3 min; for pIC50: IC50=Ki(1+[S]/Km)
wild type HIV-1 RT [11] = target: T6, wild type HIV-1 RT; test: Inhibition of reverse transcription by ddNTP inhibitors, wild-type enzyme; assay type: biochemical; details: WT; for pKi: 37 °C 3 min; for pIC50: IC50=Ki(1+[S]/Km)
HIV-1 RT Q91N [12] = target: T3, HIV-1 RT Q91N; test: Inhibition of reverse transcription by ddNTP inhibitors, Q91N mutant; assay type: biochemical; details: for pKi: 37 °C 3 min; for pIC50: IC50=Ki(1+[S]/Km)
How it was run: (§2)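 Recombinant heterodimeric HIV-1 RT (p66 with N-terminally His-tagged p51), mutation present in both subunits, used at 10 nM. The enzyme was preincubated with 100 nM poly rA.dT18 or poly rC-dG18 for 2 min at 25 °C. Synthesis was started with Mg-complexed 10 μM [3H]dTTP or dGTP (1 μCi per assay) plus varied ddTTP or ddGTP, then run 3 min at 37 °C. Reactions were stopped with cold 5% TCA/5 mM PPi, collected on GF/B filters and counted by scintillation. Ki came from percent inhibition using the competitive-inhibitor equation; IC50 = Ki(1+[S]/Km). Three independent experiments.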

HIV-1 RT Q91N+M184V [13] = target: T2, HIV-1 RT Q91N+M184V; test: Inhibition of reverse transcription by ddNTP inhibitors, Q91N+M184V mutant; assay type: biochemical; details: for pKi: 37 °C 3 min; for pIC50: IC50=Ki(1+[S]/Km)
How it was run: as §2

HIV-1 RT Q91A+M184V [14] = target: T5, HIV-1 RT Q91A+M184V; test: Inhibition of reverse transcription by ddNTP inhibitors, Q91A+M184V mutant; assay type: biochemical; details: for pKi: 37 °C 3 min; for pIC50: IC50=Ki(1+[S]/Km)
[15] = Poly rA.dT18 template-primer, dTTP substrate
[16] = Poly rC.dG18 template-primer, dGTP substrate
[17] = poly rC-dG18 100 nM, dGTP 10 μM
[18] = poly rA.dT18 100 nM, dTTP 10 μM

With Cc1cn([C@H]2C[C@H](O)[C@@H](COP(=O)(O)OP(=O)(O)OP(=O)(O)O)O2)c(=O)[nH]c1=O [dTTP] the “decrease in the catalytic efficiency” value (HIV-1 RT Q91A [1]) was 21 fold, the KmdTTP (HIV-1 RT Q91A [2]; Poly rA.dT18 template-primer) was 30.0 ± 3.5 µM and the Kcat (HIV-1 RT Q91A [2]; [15]) was 0.10 ± 0.03 s⁻¹. It also gave a KmdTTP (HIV-1 RT Q91N+M184V [3]; Poly rA.dT18 template-primer) of 5.0 ± 1.0 µM, a Kcat (HIV-1 RT Q91N+M184V [3]; [15]) of 0.27 ± 0.11 s⁻¹ and a KmdTTP (HIV-1 RT Q91N [4]; Q91N, Poly rA.dT18 template-primer, 25°C) of 7.0 ± 1.5 µM. It also gave a Kcat (HIV-1 RT Q91N [4]; Q91N, Poly rA.dT18 template-primer, dTTP substrate, 25°C) of 0.25 ± 0.08 s⁻¹, a KmdTTP (HIV-1 RT M184V [5]; Poly rA.dT18 template-primer) of 3.5 ± 1.2 µM and a Kcat (HIV-1 RT M184V [5]; [15]) of 0.53 ± 0.12 s⁻¹. For the same molecule, the KmdTTP (HIV-1 RT Q91A+M184V [6]; Poly rA.dT18 template-primer) was 37.0 ± 4.0 µM, the Kcat (HIV-1 RT Q91A+M184V [6]; [15]) was 0.23 ± 0.07 s⁻¹ and the “decrease in the catalytic efficiency” value (HIV-1 RT Q91A+M184V [7]) was 43 fold. For the same molecule, the KmdTTP (wild type HIV-1 RT [8]; Poly rA.dT18 template-primer) was 3.0 ± 1.1 µM and the Kcat (wild type HIV-1 RT [8]; [15]) was 0.39 ± 0.6 s⁻¹.
For Nc1nc2c(ncn2[C@H]2C[C@H](O)[C@@H](COP(=O)(O)OP(=O)(O)OP(=O)(O)O)O2)c(=O)[nH]1 [dGTP], the KmdGTP (HIV-1 RT Q91A [2]; Poly rC.dG18 template-primer) was 25.0 ± 4.0 µM, the Kcat (HIV-1 RT Q91A [2]; [16]) was 0.02 ± 0.006 s⁻¹ and the KmdGTP (HIV-1 RT Q91N+M184V [3]; Poly rC.dG18 template-primer) was 8.0 ± 1.8 µM. The Kcat (HIV-1 RT Q91N+M184V [3]; [16]) was 0.04 ± 0.012 s⁻¹, the “decrease in catalytic efficiency” value (HIV-1 RT Q91N [4]; Q91N vs wild type, poly rC template, range given jointly for Q91N and Q91N/M184V) was 5–10 fold and the KmdGTP (HIV-1 RT Q91N [4]; Q91N, Poly rC.dG18 template-primer, 25°C) was 8.0 ± 2.1 µM. It also gave a Kcat (HIV-1 RT Q91N [4]; Q91N, Poly rC.dG18 template-primer, dGTP substrate, 25°C) of 0.02 ± 0.002 s⁻¹, a KmdGTP (HIV-1 RT M184V [5]; Poly rC.dG18 template-primer) of 8.0 ± 2.2 µM and a Kcat (HIV-1 RT M184V [5]; [16]) of 0.08 ± 0.011 s⁻¹. It also gave a KmdGTP (HIV-1 RT Q91A+M184V [6]; Poly rC.dG18 template-primer) of 57.0 ± 5.0 µM, a Kcat (HIV-1 RT Q91A+M184V [6]; [16]) of 0.06 ± 0.010 s⁻¹ and a KmdGTP (wild type HIV-1 RT [8]; Poly rC.dG18 template-primer) of 6.0 ± 1.4 µM. The Kcat (wild type HIV-1 RT [8]; [16]) was 0.15 ± 0.019 s⁻¹.
With Nc1nc2c(ncn2[C@H]2CC[C@@H](COP(=O)(O)OP(=O)(O)OP(=O)(O)O)O2)c(=O)[nH]1 [ddGTP] the pKi (HIV-1 RT Q91A [9]; [17]) was 6.05, the pIC50 (HIV-1 RT Q91A [9]; [17]) was 5.91 and the pKi (HIV-1 RT M184V [10]; [17]) was 6.39. For the same molecule, the pIC50 (HIV-1 RT M184V [10]; [17]) was 6.05, the pKi (wild type HIV-1 RT [11]; [17]) was 6.95 and the pIC50 (wild type HIV-1 RT [11]; [17]) was 6.51. The pKi (HIV-1 RT Q91N [12]; [17]) was 6.32, the pIC50 (HIV-1 RT Q91N [12]; [17]) was 5.96 and the pKi (HIV-1 RT Q91N+M184V [13]; [17]) was 6.89. It also gave a pIC50 (HIV-1 RT Q91N+M184V [13]; [17]) of 6.55, a pKi (HIV-1 RT Q91A+M184V [14]; [17]) of 6.38 and a pIC50 (HIV-1 RT Q91A+M184V [14]; [17]) of 6.31.
With Cc1cn([C@H]2CC[C@@H](COP(=O)(O)OP(=O)(O)OP(=O)(O)O)O2)c(=O)[nH]c1=O [ddTTP] the pKi (HIV-1 RT Q91A [9]; [18]) was 7.12, the pIC50 (HIV-1 RT Q91A [9]; [18]) was 7.00 and the pKi (HIV-1 RT M184V [10]; [18]) was 7.74. For the same molecule, the pIC50 (HIV-1 RT M184V [10]; [18]) was 7.16, the pKi (wild type HIV-1 RT [11]; [18]) was 8.40 and the pIC50 (wild type HIV-1 RT [11]; [18]) was 7.77. It also gave a pKi (HIV-1 RT Q91N [12]; [18]) of 7.21, a pIC50 (HIV-1 RT Q91N [12]; [18]) of 6.82 and a pKi (HIV-1 RT Q91N+M184V [13]; [18]) of 7.92. It also gave a pIC50 (HIV-1 RT Q91N+M184V [13]; [18]) of 7.44, a pKi (HIV-1 RT Q91A+M184V [14]; [18]) of 7.35 and a pIC50 (HIV-1 RT Q91A+M184V [14]; [18]) of 7.24.
